Experimental data taken from article PMC3831659 (European journal of medicinal chemistry, 2013).

What was measured:
[1] = test system: Vero cells; assay: Cytotoxicity for Vero cells; assay type: cell-based
[2] = test system: Toxoplasma gondii (tachyzoites); assay: T. gondii tachyzoites growth assay; assay type: cell-based; conditions: tachyzoites expressing red fluorescent protein in hTERT cells
Summary of the method: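 hTERT host cells grown in high-glucose DMEM with 1% fetal bovine serum, 2 mM glutamine and 1 mM pyruvate at 37 °C in humid 5% CO2. They were inoculated with 4 × 10⁴ RFP-expressing tachyzoites/well in the same medium. Plates were incubated at 37 °C and read daily through covered lids, bottom fluorescence ex 544/em 590 nm. EC50 was fitted as I = Imax·C/(EC50 + C), with Imax = 100%.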

[3] = test system: T. cruzi (amastigotes); conditions: clinically more relevant form of T. cruzi; cited from earlier work
[4] = test system: epimastigotes (EP strain); conditions: ergosterol and its 24-ethyl analogue; cited from earlier work
[5] = test system: Trypanosoma cruzi; conditions: protection not as efficient as ketoconazole (positive control); cited from earlier work

Row | Compound | Cytotoxicity on Vero cells ED50 ([1]; Alamar Blue assay) [µM] | Toxoplasma gondii (tachyzoites) ED50 [2] | other results
1 | N#CSCCOc1cccc(Oc2ccccc2)c1 [Compound 36, 3-Phenoxyphenoxyethyl Thiocyanate] | > 50 |  | 
2 | N#CSCCOc1ccc(Oc2cccc([N+](=O)[O-])c2)cc1 [Compound 13, 4-(3-Nitrophenoxy)phenoxyethyl Thiocyanate] | > 50 |  | 
3 | N#CSCCOc1ccc(Oc2cccnc2)cc1 [Compound 28, 4-(Pyridin-3-yloxy)phenoxyethyl Thiocyanate] | > 50 | 7.5 ± 0.8 µM | 
4 | O=[N+]([O-])c1cccc(Oc2ccc(OCCOC3CCCCO3)cc2)c1 (stereo not drawn) [Compound 10, 4-(3-Nitrophenoxy)phenoxyethyl Tetrahydro-2H-pyran-2-yl Ether] | > 50 |  | 
5 | COc1ccc(Oc2ccc(OCCSC#N)cc2)cc1 [Compound 21, 4-(4-Methoxyphenoxy)phenoxyethyl Thiocyanate] | > 100 |  | 
6 | c1cncc(Oc2ccc(OCCOC3CCCCO3)cc2)c1 (stereo not drawn) [Compound 25, 4-(Pyridin-3-yloxy)phenoxyethyl Tetrahydro-2H-pyran-2-yl Ether] | > 50 | vanishing antiparasitic activity | 
7 | COc1cccc(Oc2ccc(OCCSC#N)cc2)c1 [Compound 22, 4-(3-Methoxyphenoxy)phenoxyethyl Thiocyanate] | > 50 | 6.7 ± 3.1 µM | 
8 | COc1ccc(Oc2cccc(OCCSC#N)c2)cc1 [Compound 37, 3-(4-Methoxyphenoxy)phenoxyethyl Thiocyanate] | > 50 |  | 
9 | N#CSCCOc1ccc(Oc2ccccc2)cc1 [WC-9, 4-Phenoxyphenoxyethyl thiocyanate] |  |  | Cytotoxicity on Vero cells ED50 ([1]; African green monkey): > 50 µM; IC50 against T. cruzi amastigotes [3]: low nanomolar range; depletion of parasite endogenous sterols [4]: almost complete disappearance of the parasite sterols; effect on parasitemia in murine models of Chagas disease [5]: able to impair parasitemia
